The text below walks through data of ChEMBL document CHEMBL3867436, “Chemistry of Renieramycins. 15. Synthesis of 22-O-Ester Derivatives of Jorunnamycin A and Their Cytotoxicity against Non-Small-Cell Lung Cancer Cells” (J Nat Prod, 2016).

Structures are written as SMILES. pIC50: −log10 of the molar value.

Assay [1] is described as follows: Cytotoxicity against human NCI-H292 cells assessed as decrease in cell viability after 72 hrs by MTT assay. As to conditions: NCI-H292, 72 h. The format is functional, cell-based. The procedure, abridged:
(§1)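 Human NSCLC lines (ATCC) seeded at 2 × 10^3 cells/well, adhered overnight, then exposed 72 h to at least five concentrations of analogue in RPMI with ≤0.2% DMSO. MTT 0.5 mg/mL added for 4 h, formazan dissolved in DMSO, absorbance read at 570 nm. Viability relative to untreated cells. IC50 per experiment averaged over three independent triplicate runs on different days (mean ± SD). Cisplatin positive control.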

Assay [2] in a line: Cytotoxicity against human NCI-H460 cells assessed as decrease in cell viability after 72 hrs by MTT assay. As to conditions: NCI-H460, 72 h. In kind it is functional, cell-based. The procedure, abridged: as §1

Consider `COC1=C(C)C(=O)C2=C(C1=O)[C@H]1[C@@H]3CC4=C(C(=O)C(OC)=C(C)C4=O)[C@H](COC(=O)/C=C/c4ccc([N+](=O)[O-])cc4)N3[C@@H](C#N)[C@H](C2)N1C`, for which the pIC50 – broadly, the negative decadic logarithm of the IC50, by convention in mol/L – is 7.66 in assay [1] and 7.85 in assay [2].
For `COC1=C(C)C(=O)C2=C(C1=O)[C@H]1[C@@H]3CC4=C(C(=O)C(OC)=C(C)C4=O)[C@H](COC(=O)c4cccc(C(F)(F)F)c4)N3[C@@H](C#N)[C@H](C2)N1C`, the pIC50 is 7.31 in assay [1] and 7.52 in assay [2].
Regarding `COC1=C(C)C(=O)C2=C(C1=O)[C@H]1[C@@H]3CC4=C(C(=O)C(OC)=C(C)C4=O)[C@H](COC(=O)/C=C/c4ccncc4)N3[C@@H](C#N)[C@H](C2)N1C`, the pIC50 in assay [1] and in assay [2] was 7.70 each time.
Take `COC1=C(C)C(=O)C2=C(C1=O)[C@H]1[C@@H]3CC4=C(C(=O)C(OC)=C(C)C4=O)[C@H](COC(=O)/C=C/c4ccccc4Cl)N3[C@@H](C#N)[C@H](C2)N1C`: the negative logarithm of the IC50 (pIC50) in assay [1] is 7.60; in assay [2], 8.05.
The like results for `COC1=C(C)C(=O)C2=C(C1=O)[C@H]1[C@@H]3CC4=C(C(=O)C(OC)=C(C)C4=O)[C@H](COC(=O)/C=C/c4c(F)c(F)c(F)c(F)c4F)N3[C@@H](C#N)[C@H](C2)N1C` were, in that order, 7.68 and 7.16.
On to `COC1=C(C)C(=O)C2=C(C1=O)[C@H]1[C@@H]3CC4=C(C(=O)C(OC)=C(C)C4=O)[C@H](COC(=O)c4ccc(F)cc4)N3[C@@H](C#N)[C@H](C2)N1C`, for which the pIC50 in assay [1] was 7.25; in assay [2] it was 7.66.
On the same counts, the results for `COC1=C(C)C(=O)C2=C(C1=O)[C@H]1[C@@H]3CC4=C(C(=O)C(OC)=C(C)C4=O)[C@H](COC(=O)c4ccccc4C(F)(F)F)N3[C@@H](C#N)[C@H](C2)N1C` are 7.29 and 7.66.
On the same counts, the results for `COC1=C(C)C(=O)C2=C(C1=O)[C@H]1[C@@H]3CC4=C(C(=O)C(OC)=C(C)C4=O)[C@H](COC(=O)/C=C/c4ccc(F)cc4)N3[C@@H](C#N)[C@H](C2)N1C` are 7.36 and 7.92.
Regarding `COC1=C(C)C(=O)C2=C(C1=O)[C@H]1[C@@H]3CC4=C(C(=O)C(OC)=C(C)C4=O)[C@H](COC(=O)c4cccnc4)N3[C@@H](C#N)[C@H](C2)N1C`, the pIC50 was 8.19 in assay [1] and 8.22 in assay [2].
Take `COC1=C(C)C(=O)C2=C(C1=O)[C@H]1[C@@H]3CC4=C(C(=O)C(OC)=C(C)C4=O)[C@H](COC(=O)/C=C/c4cccc(F)c4)N3[C@@H](C#N)[C@H](C2)N1C`: the negative logarithm of the IC50 (pIC50) in assay [1] was 7.96; in assay [2], 8.01.
The like results for `COC1=C(C)C(=O)C2=C(C1=O)[C@H]1[C@@H]3CC4=C(C(=O)C(OC)=C(C)C4=O)[C@H](COC(=O)c4cccc(F)c4)N3[C@@H](C#N)[C@H](C2)N1C` were, in that order, 7.74 and 7.96.
The like results for `COC1=C(C)C(=O)C2=C(C1=O)[C@H]1[C@@H]3CC4=C(C(=O)C(OC)=C(C)C4=O)[C@H](COC(=O)c4ccccn4)N3[C@@H](C#N)[C@H](C2)N1C` were, in that order, 8.43 and 8.66.
Turning to `COC1=C(C)C(=O)C2=C(C1=O)[C@H]1[C@@H]3CC4=C(C(=O)C(OC)=C(C)C4=O)[C@H](COC(=O)/C=C/c4ccccc4)N3[C@@H](C#N)[C@H](C2)N1C`, the figures for the pIC50 in assay [1] and in assay [2] were 7.72 and 7.74, respectively.
On the same counts, the results for `COC1=C(C)C(=O)C2=C(C1=O)[C@H]1[C@@H]3CC4=C(C(=O)C(OC)=C(C)C4=O)[C@H](COC(=O)CC(F)(F)F)N3[C@@H](C#N)[C@H](C2)N1C` are 6.24 and 6.49.
On the same counts, the results for `COC1=C(C)C(=O)C2=C(C1=O)[C@H]1[C@@H]3CC4=C(C(=O)C(OC)=C(C)C4=O)[C@H](COC(=O)c4ccncc4)N3[C@@H](C#N)[C@H](C2)N1C` are 8.96 and 8.80.
As to `COC1=C(C)C(=O)C2=C(C1=O)[C@H]1[C@@H]3CC4=C(C(=O)C(OC)=C(C)C4=O)[C@H](COC(=O)c4ccc(C(F)(F)F)cc4)N3[C@@H](C#N)[C@H](C2)N1C`, the results for the negative-log IC50 (pIC50) in assay [1] and in assay [2] were 7.22 and 7.62, respectively.
The like results for `COC1=C(C)C(=O)C2=C(C1=O)[C@H]1[C@@H]3CC4=C(C(=O)C(OC)=C(C)C4=O)[C@H](COC(=O)c4ccccc4F)N3[C@@H](C#N)[C@H](C2)N1C` were, in that order, 7.52 and 8.00.
The like results for `COC1=C(C)C(=O)C2=C(C1=O)[C@H]1[C@@H]3CC4=C(C(=O)C(OC)=C(C)C4=O)[C@H](CO)N3[C@@H](C#N)[C@H](C2)N1C` were, in that order, 6.66 and 6.80.
On the same counts, the results for `COC1=C(C)C(=O)C2=C(C1=O)[C@H]1[C@@H]3CC4=C(C(=O)C(OC)=C(C)C4=O)[C@H](COC(=O)/C=C/c4cccnc4)N3[C@@H](C#N)[C@H](C2)N1C` are 8.31 and 8.55.
As to `C/C=C(/C)C(=O)OC[C@H]1C2=C(C[C@H]3[C@H]4C5=C(C[C@@H]([C@H](C#N)N13)N4C)C(=O)C(C)=C(OC)C5=O)C(=O)C(C)=C(OC)C2=O` [RENIERAMYCIN M], the values for the pIC50 in assay [1] and in assay [2] were 7.64 and 8.08, respectively.
